This note sets out measurements from ChEMBL document CHEMBL4229503, “Discovery of novel Syk/PDGFR-α/c-Kit inhibitors as multi-targeting drugs to treat rheumatoid arthritis” (Bioorg Med Chem, 2018).

The structures appear in SMILES notation. Converted amounts (≈) assume the structure as drawn. Some results are limits rather than exact numbers.

Data set [1] deals with Mast/stem cell growth factor receptor Kit (Homo sapiens, UniProt P10721). The data set is described as follows: Inhibition of c-kit (unknown origin) using FAM-labeled peptide as substrate preincubated for 10 mins followed by substrate addition measured after 25 mins. In outline: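 Enzyme was preincubated with compound for 10 min at room temperature, then FAM-labeled peptide with ATP was added for 25 min at 28 °C. After an EDTA stop, the plate was read on a Caliper. IC50 came from non-linear curve fit.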

A short description of data set [2]: Antiproliferative activity against rheumatoid arthritis patient-derived HFLS after 72 hrs by MTT assay. Type of data set: functional, Homo sapiens. Put shortly:
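RA synovial fibroblasts (DMEM, 10% FBS, passage 3) were seeded at 2 × 10^4 cells/well. Compound was given at graded concentrations against an untreated control for 72 h at 37 °C, 5% CO2. MTT was then added for 4 h and absorbance read at 450 nm. IC50 came from non-linear regression of 6-point dose-response curves.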

For data set [3], the species on record is Homo sapiens. The data set is described as follows: Antiinflammatory activity against rheumatoid arthritis patient-derived HFLS assessed as reduction in IL-6 levels incubated for 30 mins measured after 72 hrs by ELISA. The class given is functional. In outline: (§1)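 RA patient synovial fibroblasts were kept in high-glucose DMEM with 10% FBS at 37 °C under 5% CO2 and used after 3 passages. Cells were seeded at 2 × 10^4 cells/well in 6-well plates and given compound or vehicle for 30 min. IL-6 and MMP-3 in the supernatant were read by ELISA after 72 h.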

The species named for data set [4] is Homo sapiens. Nature of the data set: Antiinflammatory activity against rheumatoid arthritis patient-derived HFLS assessed as reduction in MMP-3 levels incubated for 30 mins measured after 72 hrs by ELISA. Type of data set: functional. Put shortly:
as §1

Data set [5] relates to BMMC. Nature of the data set: Antiproliferative activity against BALB/c mouse BMMC after 48 hrs by MTT assay.
Data set [6] relates to BMMC. The data set is described as follows: Antiinflammatory activity against BALB/c mouse BMMC assessed as reduction in TNFalpha levels incubated for 30 mins measured after 48 hrs by ELISA. The class given is functional, cell-based. In outline: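 BALB/c mouse bone-marrow mast cells were grown in RPMI 1640 with 1% non-essential amino acids and 10% FBS at 37 °C under 5% CO2. Cells were seeded at 2 × 10^4 cells/well in 6-well plates and given compound or vehicle for 30 min. Supernatant TNF-α was read by ELISA after 48 h.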

Data set [7] can be described thus: Solubility of the compound in water after 24 hrs by HPLC method. The class given is physicochemical.
The target in data set [8] is Platelet-derived growth factor receptor alpha (Homo sapiens, UniProt P16234). Nature of the data set: Inhibition of PDGFRalpha (unknown origin) using FAM-labeled peptide as substrate preincubated for 10 mins followed by substrate addition measured after 25 mins.
Platelet-derived growth factor receptor alpha, sequence (P16234 whole entry): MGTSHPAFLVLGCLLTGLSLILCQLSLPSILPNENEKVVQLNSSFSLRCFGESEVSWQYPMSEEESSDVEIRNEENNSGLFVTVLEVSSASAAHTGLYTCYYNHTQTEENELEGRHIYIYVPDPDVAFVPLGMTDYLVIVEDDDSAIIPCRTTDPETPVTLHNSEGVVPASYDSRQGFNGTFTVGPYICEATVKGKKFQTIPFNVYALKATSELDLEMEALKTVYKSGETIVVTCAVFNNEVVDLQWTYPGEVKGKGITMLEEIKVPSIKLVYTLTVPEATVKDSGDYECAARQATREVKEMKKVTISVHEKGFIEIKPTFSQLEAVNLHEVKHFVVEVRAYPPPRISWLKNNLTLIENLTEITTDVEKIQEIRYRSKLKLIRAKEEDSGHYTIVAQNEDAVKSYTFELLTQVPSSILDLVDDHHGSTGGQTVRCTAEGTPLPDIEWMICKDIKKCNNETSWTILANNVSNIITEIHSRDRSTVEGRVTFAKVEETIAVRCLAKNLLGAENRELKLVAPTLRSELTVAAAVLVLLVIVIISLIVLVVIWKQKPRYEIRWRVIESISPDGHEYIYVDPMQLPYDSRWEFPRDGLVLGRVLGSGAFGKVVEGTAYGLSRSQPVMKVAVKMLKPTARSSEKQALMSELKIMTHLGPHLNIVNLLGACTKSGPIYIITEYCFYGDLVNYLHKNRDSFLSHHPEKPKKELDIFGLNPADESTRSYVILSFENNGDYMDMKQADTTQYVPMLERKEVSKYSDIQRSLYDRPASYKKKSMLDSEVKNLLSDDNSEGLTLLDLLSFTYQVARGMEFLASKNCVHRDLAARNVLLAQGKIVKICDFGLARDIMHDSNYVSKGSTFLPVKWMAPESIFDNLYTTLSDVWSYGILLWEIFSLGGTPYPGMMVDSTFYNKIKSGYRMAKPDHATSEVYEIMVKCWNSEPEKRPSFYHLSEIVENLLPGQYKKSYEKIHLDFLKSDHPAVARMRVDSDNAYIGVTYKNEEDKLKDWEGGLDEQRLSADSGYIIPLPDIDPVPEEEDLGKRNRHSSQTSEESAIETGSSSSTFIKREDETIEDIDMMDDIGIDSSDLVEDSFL

Mast/stem cell growth factor receptor Kit, sequence (P10721 whole entry): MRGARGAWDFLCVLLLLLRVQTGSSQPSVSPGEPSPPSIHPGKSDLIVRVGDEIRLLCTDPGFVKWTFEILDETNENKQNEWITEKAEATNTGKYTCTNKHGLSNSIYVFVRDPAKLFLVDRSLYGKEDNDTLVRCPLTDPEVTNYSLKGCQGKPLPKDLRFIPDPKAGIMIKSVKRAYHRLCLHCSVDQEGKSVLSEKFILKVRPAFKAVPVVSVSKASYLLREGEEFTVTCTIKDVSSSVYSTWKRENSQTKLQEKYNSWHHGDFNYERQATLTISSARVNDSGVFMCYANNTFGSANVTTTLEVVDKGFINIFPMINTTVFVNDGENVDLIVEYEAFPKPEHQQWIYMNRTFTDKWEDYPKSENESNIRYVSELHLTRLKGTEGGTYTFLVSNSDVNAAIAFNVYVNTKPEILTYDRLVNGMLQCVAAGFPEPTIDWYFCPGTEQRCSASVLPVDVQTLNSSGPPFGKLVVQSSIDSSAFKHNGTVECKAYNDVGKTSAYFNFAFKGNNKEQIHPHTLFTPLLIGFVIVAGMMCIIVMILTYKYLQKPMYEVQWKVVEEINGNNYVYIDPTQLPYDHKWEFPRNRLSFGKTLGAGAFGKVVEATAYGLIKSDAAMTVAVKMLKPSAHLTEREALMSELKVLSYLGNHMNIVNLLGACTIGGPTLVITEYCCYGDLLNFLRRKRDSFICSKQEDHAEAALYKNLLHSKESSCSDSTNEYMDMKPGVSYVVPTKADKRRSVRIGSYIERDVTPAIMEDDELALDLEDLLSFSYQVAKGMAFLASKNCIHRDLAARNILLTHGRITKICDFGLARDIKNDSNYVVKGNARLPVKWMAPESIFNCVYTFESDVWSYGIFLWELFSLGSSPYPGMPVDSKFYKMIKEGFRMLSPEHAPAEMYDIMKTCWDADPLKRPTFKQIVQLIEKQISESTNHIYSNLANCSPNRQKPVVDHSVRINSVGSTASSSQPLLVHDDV

Turning to `COc1cc(Nc2nc(N3CCC(NC(=O)c4ccc(C(=O)O)cn4)C3)nc3c2COC3)cc(OC)c1` (centres undefined), the IC50 in data set [1] was determined as 18.6 µM; in data set [2], 3.2 µM; with BMMC [5] it was 2 µM. Moreover, the Activity result in the data set filed under Homo sapiens [3], in the data set filed under Homo sapiens [4] and in the data set with BMMC [6] was “Dose-dependent effect” in each case. Also, in data set [7], the concentration in solution (solubility at 24 h) was 167 µg/mL (≈ 330 µM).
Consider `COCCCNc1nc(N2CCC(NC(=O)c3ccc(C(=O)O)cn3)C2)nc2c1COC2` (centres undefined), for which the half-inhibitory concentration (IC50) in data set [8] and in data set [1] was > 50 µM in each case.
On to `CCc1ccc(Nc2nc(N3CCC(NC(=O)c4ccc(C(=O)O)cn4)C3)nc3c2COC3)cc1` (centres undefined), for which the IC50 in data set [8] is > 50 µM; in data set [1], > 50 µM; in data set [2] it was 9.4 µM.
`COc1cc(Nc2nc(N3CCC(NC(=O)c4ccc(C(=O)O)cn4)C3)nc3c2COC3)cc(OC)c1OC` (centres undefined): the half-inhibitory concentration (IC50) turned out to be 31.3 µM in data set [1], 31 µM in data set [2] and 21.1 µM in the data set on BMMC [5].
As for `Cc1ccc(Nc2nc(N3CCC(NC(=O)c4ccc(C(=O)O)cn4)C3)nc3c2COC3)cc1` (centres undefined), the half-maximal inhibitory concentration (IC50) in data set [8] and in data set [1] was > 50 µM each time.
As to `CCOCCCNc1nc(N2CCC(NC(=O)c3ccc(C(=O)O)cn3)C2)nc2c1COC2` (centres undefined), the IC50 in data set [8] and in data set [1] was > 50 µM throughout.
For `COc1ccc(Nc2nc(N3CCC(NC(=O)c4ccc(C(=O)O)cn4)C3)nc3c2COC3)cc1` (centres undefined), the IC50 in data set [8] and in data set [1] was > 50 µM each time.
As to `CCCCCCCNc1nc(N2CCC(NC(=O)c3ccc(C(=O)O)cn3)C2)nc2c1COC2` (centres undefined), the IC50 in data set [8] was > 50 µM; in data set [1] it was 25.8 µM; in data set [2], 8.1 µM; in the data set with BMMC [5], 13 µM. Also, the Activity result in the data set on BMMC [6] was “Dose-dependent effect”.
Take `O=C(O)c1ccc(C(=O)NC2CCN(c3nc4c(c(Nc5ccc6c(c5)OCCO6)n3)COC4)C2)nc1` (centres undefined): the IC50 in data set [8] is > 50 µM; in data set [1], 49.2 µM.
Take `COc1ccc(Nc2nc(N3CCC(NC(=O)c4ccc(C(=O)O)cc4)C3)nc3c2CCC3)cc1OC` (centres undefined): the concentration in solution in data set [7] (solubility at 24 h) was 86 µg/mL (≈ 171 µM).
Regarding `O=C(O)c1ccc(C(=O)NC2CCN(c3nc4c(c(NC5CCCCC5)n3)COC4)C2)nc1` (centres undefined), the 50% inhibitory concentration (IC50) is > 50 µM in data set [8], > 50 µM in data set [1] and 5.4 µM in data set [2].
In the case of `Cc1ccc(NC(=O)c2ccc(CN3CCN(C)CC3)cc2)cc1Nc1nc(-c2cccnc2)cs1` [MASITINIB], the midpoint of inhibition in the data set with BMMC [5], the IC50, lay at 0.1 µM.
In the case of `CCCCCNc1nc(N2CCC(NC(=O)c3ccc(C(=O)O)cn3)C2)nc2c1COC2` (centres undefined), the IC50 in data set [8] and in data set [1] was > 50 µM throughout.
As to `Cc1ccc(Nc2nc(N3CCC(NC(=O)c4ccc(C(=O)O)cn4)C3)nc3c2COC3)cc1C` (centres undefined), the concentration for half-maximal inhibition (IC50) in data set [8] was > 50 µM; in data set [1] it was > 50 µM; in data set [2], 11.2 µM.
Turning to `COc1ccc(Nc2nc(N3CCC(NC(=O)c4ccc(C(=O)O)cn4)C3)nc3c2COC3)cc1OC` (centres undefined), the IC50 in data set [1] is > 50 µM.
On to `CCCCCCNc1nc(N2CCC(NC(=O)c3ccc(C(=O)O)cn3)C2)nc2c1COC2` (centres undefined), for which the 50% inhibitory concentration (IC50) in data set [8] was > 50 µM; in data set [1], > 50 µM; in data set [2], 4 µM. Moreover, the Activity result in the data set filed under Homo sapiens [3] and in the data set filed under Homo sapiens [4] was “Dose-dependent effect” in each case.
